Measurements: ChEMBL document CHEMBL1255300, “Pharmacodynamics of the antibacterial effect and emergence of resistance to tomopenem, formerly RO4908463/CS-023, in an in vitro pharmacokinetic model of Staphylococcus aureus infection” (Antimicrob Agents Chemother, 2008)
Active and inactive are the calls of the source. No cut-off for these calls is given here.

How the values were obtained:
Staphylococcus aureus [1] = assay: AUBKC (0 to 24 hrs) in methicillin-resistant Staphylococcus aureus 33815 infected in in vitro pharmacokinetic model at 750 mg, iv every 8 hrs using 10^8 CFU/ml inoculum; format: functional
Procedure, shortened: (§1)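 Single-compartment dilutional in vitro PK model at 37°C in 10% Mueller-Hinton broth, stirred, flow 132 ml/h. […] Inoculum 10^6 CFU/ml added 45 min before dosing, or 10^8 CFU/ml run overnight. Viable counts with β-lactamase neutralisation. AUBKC by log-linear trapezoidal rule, at least triplicate.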

Staphylococcus aureus [2] = assay: Antibacterial activity against methicillin-resistant Staphylococcus aureus 33829 in in vitro pharmacokinetic model assessed as viable count at 6 times of MIC; format: functional
Procedure, shortened: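 Preexposure population analysis: time-zero model samples plated on nutrient agar without drug and with drug at multiples of the 10% broth MIC. Growth reported as log CFU/ml, detection limit 2 log10.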

Staphylococcus aureus [3] = assay: AUBKC (0 to 48 hrs) in methicillin-resistant Staphylococcus aureus 33827 infected in in vitro pharmacokinetic model at 750 mg, iv every 8 hrs using 10^8 CFU/ml inoculum; format: functional; procedure, shortened: as §1
Staphylococcus aureus [4] = assay: Antibacterial activity against methicillin-sensitive Staphylococcus aureus 5956 infected in in vitro pharmacokinetic model assessed as time required to 99.9% killing at 750 mg, iv every 8 hrs using 10^6 CFU/ml inoculum; format: functional
Staphylococcus aureus [5] = assay: Antibacterial activity against methicillin-resistant Staphylococcus aureus 33815 infected in in vitro pharmacokinetic model assessed as reduction in viable count at 1500 mg, iv every 8 hrs measured after 12 hrs using 10^6 CFU/ml inoculum; format: functional
Procedure, shortened: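 Log change in viable count from time zero to 12 h, β-lactamase-neutralised spiral plating, detection limit 10^2 CFU/ml, at least triplicate.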

Staphylococcus aureus [6] = assay: AUBKC (0 to 24 hrs) in methicillin-resistant Staphylococcus aureus 33921 infected in in vitro pharmacokinetic model at 1500 mg, iv every 8 hrs using 10^6 CFU/ml inoculum; format: functional; procedure, shortened: as §1
Staphylococcus aureus [7] = assay: Antibacterial activity against methicillin-sensitive Staphylococcus aureus 5956 infected in in vitro pharmacokinetic model assessed as reduction in viable count at 1500 mg, iv every 8 hrs measured after 36 hrs using 10^6 CFU/ml inoculum; format: functional
Staphylococcus aureus [8] = assay: AUBKC (0 to 48 hrs) in methicillin-resistant Staphylococcus aureus 33922 infected in in vitro pharmacokinetic model at 750 mg, iv every 8 hrs using 10^8 CFU/ml inoculum; format: functional; procedure, shortened: as §1
Staphylococcus aureus [9] = assay: Antibacterial activity against methicillin-resistant Staphylococcus aureus 33921 infected in in vitro pharmacokinetic model assessed as reduction in viable count at 750 mg, iv every 8 hrs measured after 48 hrs using 10^6 CFU/ml inoculum; format: functional
Serum = assay: Drug level in human serum at 700 mg; format: ADME, cell-free
Staphylococcus aureus [10] = assay: Antibacterial activity against methicillin-resistant Staphylococcus aureus 33820 assessed as viable count at 4 times of MIC after 48 hrs using 10^6 CFU/ml inoculum; format: functional, organism-based
Staphylococcus aureus [11] = assay: Antibacterial activity against methicillin-resistant Staphylococcus aureus 33829 assessed as viable count at 4 times of MIC after 48 hrs using 10^6 CFU/ml inoculum; format: functional, organism-based
Staphylococcus aureus [12] = assay: Antibacterial activity against methicillin-resistant Staphylococcus aureus 33827 infected in in vitro pharmacokinetic model assessed as reduction in viable count at 1500 mg, iv every 8 hrs measured after 36 hrs using 10^8 CFU/ml inoculum; format: functional
Procedure, shortened: (§2)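 Single-compartment dilutional in vitro PK model, 10% Mueller-Hinton broth, 37°C, stirred, dilution 132 ml/h. […] Inoculum 10^6 CFU/ml (added 45 min pre-dose) or 10^8 CFU/ml (run overnight). Viable counts by spiral plating, beta-lactamase neutralization, detection limit 10^2 CFU/ml. At least triplicate.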

Staphylococcus aureus [13] = assay: Antibacterial activity against methicillin-resistant Staphylococcus aureus 33820 in in vitro pharmacokinetic model assessed as viable count at 4 times of MIC; format: functional
Procedure, shortened: (§3)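 Population analysis before drug exposure (time 0). Model samples were plated on nutrient agar without drug and with tomopenem at 2×, 4× and 6× MIC (10% MHB MIC), and growth was recorded as log CFU/ml. Detection limit 2 log10.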

Staphylococcus aureus [14] = assay: T>MIC for 3-log drop in count in methicillin-resistant Staphylococcus aureus 33827 in in vitro pharmacokinetic model after 24 hrs using 10^8 CFU/ml inoculum; format: functional
Staphylococcus aureus [15] = assay: Antibacterial activity against methicillin-resistant Staphylococcus aureus 33827 infected in in vitro pharmacokinetic model assessed as reduction in viable count at 750 mg, iv every 8 hrs measured after 48 hrs using 10^8 CFU/ml inoculum; format: functional; procedure, shortened: as §2
Staphylococcus aureus [16] = assay: T>MIC for 2-log drop in count in methicillin-resistant Staphylococcus aureus 33815 in in vitro pharmacokinetic model after 24 hrs using 10^8 CFU/ml inoculum; format: functional
Staphylococcus aureus [17] = assay: Antibacterial activity against methicillin-resistant Staphylococcus aureus 33922 assessed as viable count at 4 times of MIC after 24 hrs using 10^6 CFU/ml inoculum; format: functional, organism-based
Staphylococcus aureus [18] = assay: T>MIC for 1-log drop in count in methicillin-resistant Staphylococcus aureus 33815 in in vitro pharmacokinetic model after 24 hrs using 10^6 CFU/ml inoculum; format: functional
Staphylococcus aureus [19] = assay: AUBKC (0 to 24 hrs) in methicillin-resistant Staphylococcus aureus 33827 infected in in vitro pharmacokinetic model at 750 mg, iv every 8 hrs using 10^6 CFU/ml inoculum; format: functional; procedure, shortened: as §1
Staphylococcus aureus [20] = assay: Antibacterial activity against methicillin-resistant Staphylococcus aureus 33827 infected in in vitro pharmacokinetic model assessed as reduction in viable count at 1500 mg, iv every 8 hrs measured after 24 hrs using 10^8 CFU/ml inoculum; format: functional; procedure, shortened: as §2
Staphylococcus aureus [21] = assay: AUBKC (0 to 48 hrs) in methicillin-resistant Staphylococcus aureus 33815 infected in in vitro pharmacokinetic model at 1500 mg, iv every 8 hrs using 10^8 CFU/ml inoculum; format: functional; procedure, shortened: as §1
Staphylococcus aureus [22] = assay: T>MIC for static effect in methicillin-resistant Staphylococcus aureus 33827 in in vitro pharmacokinetic model after 24 hrs using 10^6 CFU/ml inoculum; format: functional
Staphylococcus aureus [23] = assay: Antibacterial activity against methicillin-resistant Staphylococcus aureus 33820 in in vitro pharmacokinetic model assessed as viable count at 6 times of MIC; format: functional; procedure, shortened: as §3
Staphylococcus aureus [24] = assay: Antibacterial activity against methicillin-resistant Staphylococcus aureus 33820 infected in in vitro pharmacokinetic model assessed as reduction in viable count at 750 mg, iv every 8 hrs measured after 48 hrs using 10^6 CFU/ml inoculum; format: functional
Procedure, shortened: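 Single-compartment dilutional in vitro PK model, 37°C, stirred, in 10% Mueller-Hinton broth. […] Inoculum 10^6 CFU/ml from a 24-h plate culture was added 45 min before dosing. Viable counts by spiral plating on nutrient agar with β-lactamase neutralization. Log change was taken from time 0; detection limit 10^2 CFU/ml; at least triplicate.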

Staphylococcus aureus [25] = assay: Antibacterial activity against methicillin-sensitive Staphylococcus aureus 5956 infected in in vitro pharmacokinetic model assessed as reduction in viable count at 750 mg, iv every 8 hrs measured after 48 hrs using 10^6 CFU/ml inoculum; format: functional
Staphylococcus aureus [26] = assay: T>MIC for static effect in methicillin-resistant Staphylococcus aureus 33815 in in vitro pharmacokinetic model after 24 hrs using 10^6 CFU/ml inoculum; format: functional

## C[C@@H](O)[C@H]1C(=O)N2C(C(=O)O)=C(S[C@H]3C[C@@H](C(=O)N4CC[C@H](NC(=O)CNC(=N)N)C4)N(C)C3)[C@H](C)[C@H]12 [TOMOPENEM]
Staphylococcus aureus [1]
  AUBC: 100 log10CFU/ml.hr
Staphylococcus aureus [2]
  log10CFU/ml: 2.7
Staphylococcus aureus [3]
  AUBC: 87.9 log10CFU/ml.hr
Staphylococcus aureus [4]
  Time: 6 h
Staphylococcus aureus [5]
  log10CFU/ml: 4.2
Staphylococcus aureus [6]
  AUBC: 32.9 log10CFU/ml.hr
Staphylococcus aureus [7]
  log10CFU/ml: 4.4
Staphylococcus aureus [8]
  AUBC: 81.5 log10CFU/ml.hr
Staphylococcus aureus [9]
  log10CFU/ml: 3.8
Serum
  Drug uptake: 44 mg/L
Staphylococcus aureus [10]
  Activity: Active
Staphylococcus aureus [11]
  Activity: Active
Staphylococcus aureus [12]
  log10CFU/ml: 6
Staphylococcus aureus [13]
  log10CFU/ml: <2
Staphylococcus aureus [14]
  fT>MIC: 59.3%
Staphylococcus aureus [15]
  log10CFU/ml: 5.9
Staphylococcus aureus [16]
  fT>MIC: 2%
Staphylococcus aureus [17]
  Activity: inactive
Staphylococcus aureus [18]
  fT>MIC: 8.6%
Staphylococcus aureus [19]
  AUBC: 27.4 log10CFU/ml.hr
Staphylococcus aureus [20]
  log10CFU/ml: 5.8
Staphylococcus aureus [21]
  AUBC: 152.6 log10CFU/ml.hr
Staphylococcus aureus [22]
  fT>MIC: 15.4%
Staphylococcus aureus [23]
  log10CFU/ml: <2
Staphylococcus aureus [24]
  log10CFU/ml: 4.2
Staphylococcus aureus [25]
  log10CFU/ml: 4.5
Staphylococcus aureus [26]
  fT>MIC: 5.3%
